Experimental data as given in ChEMBL document CHEMBL1772981, “Discovery of 2-arylbenzoxazoles as upregulators of utrophin production for the treatment of Duchenne muscular dystrophy” (J Med Chem, 2011).
Values after ≈ are worked out from the molar mass of the structure shown.

Assays:
Mus musculus [1] = organism: Mus musculus; experiment: Activation of UTRN promoter in mouse H2K cells assessed as upregulation of UTRN production after 48 hrs by luciferase reporter linked assay; assay type: functional, cell-based; conditions: Mus musculus, H2K, 48 h
Method in brief: (§1)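 H2K myoblasts stably carrying a utrophin (UTRN) promoter–luciferase reporter were plated 24 h before dosing and exposed to compound for 48 h. Luciferase was read by luminescence (Steady-Glo). The primary screen was at 10 μM and the secondary at six concentrations for EC50, both in triplicate. Non-EC50 values are % of the reference upregulator's maximum, given with the concentration at maximum.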

Mus musculus [2] = organism: Mus musculus; experiment: Activation of UTRN promoter in mouse H2K cells assessed as upregulation of UTRN production at 10 uM after 48 hrs by luciferase reporter linked assay; assay type: functional; method in brief: as §1
[3] = Half life in mouse liver microsomes; assay type: ADME, Microsome
Mus musculus [4] = experiment: Tmax in CD1 mouse at 10 mg/kg, ip; assay type: ADME, organism-based; set-up: dose 10 mg/kg, route intraperitoneal; conditions: in vivo
Method in brief: (§2)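 Male CD1 mice were dosed i.p. at 10 mg/kg in 95% PBS containing 0.1% Tween 20 and 5% DMSO. Plasma was sampled at 5–360 or 5–480 min. AUC is in μg.min/mL. Half-life was not calculated where the log concentration–time plot lacked a linear region of at least three points.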

Mus musculus [5] = experiment: AUC in CD1 mouse at 10 mg/kg, ip; assay type: ADME, organism-based, Plasma; set-up: dose 10 mg/kg, route intraperitoneal; conditions: in vivo; method in brief: as §2
Mus musculus [6] = experiment: Cmax in CD1 mouse at 10 mg/kg, ip; assay type: ADME, organism-based; set-up: dose 10 mg/kg, route intraperitoneal; conditions: in vivo; method in brief: as §2
Mus musculus [7] = experiment: Half life in CD1 mouse at 10 mg/kg, ip; assay type: ADME, organism-based; set-up: dose 10 mg/kg, route intraperitoneal; conditions: in vivo; method in brief: as §2
[8] = Half life in human liver microsomes; assay type: ADME, Microsome
[9] = Aqueous solubility of the compound by turbidimetry; assay type: physicochemical; conditions: buffer
Method in brief: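 Turbidimetric aqueous solubility, reported as the final test compound concentration.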

Mus musculus [10] = organism: Mus musculus; experiment: Activation of UTRN promoter in mouse H2K cells assessed as upregulation of UTRN production at 30 uM after 48 hrs by luciferase reporter linked assay; assay type: functional; method in brief: as §1
Mus musculus [11] = organism: Mus musculus; experiment: Activation of UTRN promoter in mouse H2K cells assessed as upregulation of UTRN production at 10 uM after 72 hrs by RT-PCR analysis; assay type: functional
Method in brief: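 H2K cells were seeded at 25000 per well, left 24 h, then dosed for 72 h in 1% DMSO final. Total RNA was extracted and reverse transcribed. qPCR used an amplicon spanning the UTRN exon 3–4 boundary, with β-actin as the endogenous control, and was quantified by ΔΔCT. Values are % UTRN relative to DMSO control (=100), with P value.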

Mus musculus [12] = organism: Mus musculus; experiment: Activation of UTRN promoter in mouse H2K cells assessed as upregulation of UTRN production at 3 uM after 48 hrs by luciferase reporter linked assay; assay type: functional; method in brief: as §1

| SMILES | EC50 (Mus musculus [1]) | other results |
| --- | --- | --- |
| CCS(=O)(=O)c1ccc2oc(-c3cccc4ccccc34)nc2c1 | > 30 µM | – |
| CCS(=O)(=O)c1ccc2oc(-c3cnc4ccccc4c3)nc2c1 | > 30 µM | – |
| CCS(=O)(=O)c1ccc2oc(-c3cc4ccccc4cn3)nc2c1 | – | Activity (Mus musculus [2]): 63% |
| CC(C)C(=O)Nc1ccc2oc(-c3ccc(F)cc3)nc2c1 | 0.9 µM | half-life [3]: 16.1 min |
| CC(C)C(=O)Nc1ccc2oc(-c3ccc(Cl)cc3Cl)nc2c1 | – | Activity (Mus musculus [2]): 53% |
| CCCCC(=O)Nc1ccc2oc(-c3ccccc3)nc2c1 | – | Activity (Mus musculus [2]): 69% |
| CCS(=O)(=O)c1ccc2oc(-c3cccc(Oc4ccccc4)c3)nc2c1 | > 30 µM | – |
| CCS(=O)(=O)c1ccc2oc(-c3ccc(Cl)cc3)nc2c1 | 5 µM | Tmax (Mus musculus [4]): 5 min; half-life [3]: 30.6 min; AUC (Mus musculus [5]): 9650 ng·h/mL; Cmax (Mus musculus [6]): 5650 ng/mL; t1/2 (Mus musculus [7]): 131 min; half-life [8]: 69 min; solubility kinetic [9]: 10 µM (≈ 3.22 µg/mL) |
| CCS(=O)(=O)c1ccc2oc(-c3cccs3)nc2c1 | – | Activity (Mus musculus [10]): 29% |
| CCS(=O)(=O)c1ccc2nc(-c3ccc(Cl)c(Cl)c3)oc2c1 | 10.6 µM | – |
| CCS(=O)(=O)c1ccc2oc(-c3ccc(Cl)cn3)nc2c1 | > 30 µM | – |
| CC(C)C(=O)Nc1ccc2oc(-c3ccccc3Cl)nc2c1 | 1.1 µM | – |
| CCS(=O)(=O)c1ccc2nc(-c3ccc(Cl)cc3)oc2c1 | > 30 µM | – |
| O=C(Cc1ccccc1)Nc1ccc2oc(-c3ccc(Cl)cc3)nc2c1 | 5 µM | – |
| CCS(=O)(=O)c1ccc2oc(-c3ccc4[nH]ccc4c3)nc2c1 | – | Activity (Mus musculus [2]): 81% |
| O=S(=O)(O)c1ccc2oc(-c3ccc(Cl)cc3)nc2c1 | > 30 µM | – |
| CCS(=O)(=O)c1ccc2oc(-c3ccc(Cl)c(Cl)c3)nc2c1 | 3 µM | half-life [3]: 101 min; Activity (Mus musculus [11]): 138.3%; half-life [8]: 105 min; solubility kinetic [9]: 3 µM (≈ 1.07 µg/mL) |
| CCS(=O)(=O)c1ccc2oc(-c3ccc(-c4ccccc4)cc3)nc2c1 | > 30 µM | – |
| CC(C)C(=O)Nc1ccc2[nH]c(-c3ccc(Cl)cc3)nc2c1 | 10 µM | – |
| CC(C)C(=O)Nc1cc2oc(-c3ccc(Cl)cc3)nc2cc1Cl | > 30 µM | – |
| C[C@H](N)C(=O)Nc1ccc2oc(-c3ccc(Cl)cc3)nc2c1 | – | Activity (Mus musculus [12]): 35% |
| CC(C)S(=O)(=O)c1ccc2oc(-c3ccc(Cl)c(Cl)c3)nc2c1 | – | Activity (Mus musculus [2]): 45% |
| CC(C)C(=O)N(C)c1ccc2oc(-c3ccc(Cl)cc3)nc2c1 | > 30 µM | – |
| CCS(=O)(=O)c1ccc2oc(Cc3ccc4ccccc4c3)nc2c1 | > 30 µM | – |
| CC(=O)Nc1ccc2oc(-c3ccccc3)nc2c1 | 3 µM | – |
| CC(C)CNc1ccc2oc(-c3ccc(Cl)cc3)nc2c1 | > 30 µM | – |
| CCS(=O)(=O)c1ccc2oc(-c3ccc4c(c3)CCCC4)nc2c1 | – | Activity (Mus musculus [2]): 51% |

| SMILES | EC50 (Mus musculus [1]) | other results |
| --- | --- | --- |
| CC(C)C(=O)Nc1ccc2nc(-c3ccc(Cl)cc3)oc2c1 | 3 µM | – |
| CS(=O)(=O)c1ccc2oc(-c3ccc(Cl)cc3)nc2c1 | – | Activity (Mus musculus [2]): 53% |
| CCC(=O)Nc1ccc2oc(-c3ccccc3)nc2c1 | 0.8 µM | – |
| Cc1ccc(-c2nc3c(NC(=O)C(C)C)cccc3o2)cc1 | > 30 µM | – |
| CCS(=O)(=O)c1ccc2oc(-c3ccc4c(c3)OCO4)nc2c1 | 4.2 µM | – |
| CCS(=O)(=O)c1ccc2oc(-c3ccc4nccnc4c3)nc2c1 | > 30 µM | – |
| Cc1ccc(-c2nc3cc(NC(=O)C(C)C)ccc3o2)cc1 | – | Activity (Mus musculus [2]): 95% |
| CCC(=O)c1ccc2oc(-c3ccc(Cl)cc3)nc2c1 | 0.9 µM | half-life [3]: 13 min |
| CCN(CC)S(=O)(=O)c1ccc2oc(-c3ccc(Cl)cc3)nc2c1 | – | Activity (Mus musculus [2]): 28% |
| CC(C)S(=O)(=O)c1ccc2oc(-c3ccc(Cl)cc3)nc2c1 | 10.2 µM | – |
| NS(=O)(=O)c1ccc2oc(-c3ccc(Cl)cc3)nc2c1 | – | Activity (Mus musculus [10]): 60% |
| CCS(=O)(=O)c1ccc2oc(-c3ccco3)nc2c1 | > 30 µM | – |
| CCS(=O)(=O)c1ccc2oc(C3CCc4ccccc4C3)nc2c1 (configuration not stated) | – | Activity (Mus musculus [2]): 32% |
| CCS(=O)(=O)c1ccc2oc(-c3ccc4occc4c3)nc2c1 | – | Activity (Mus musculus [2]): 73% |
| CC(C)C(=O)Nc1ccc2nc(-c3ccc(Cl)c(Cl)c3)oc2c1 | 4 µM | Activity (Mus musculus [11]): 111.5% |
| CCS(=O)(=O)c1ccc2oc(C3CCCCC3)nc2c1 | – | Activity (Mus musculus [2]): 25% |
| CCCS(=O)(=O)c1ccc2oc(-c3ccc(Cl)cc3)nc2c1 | > 30 µM | – |
| CCC(=O)Nc1ccc2oc(-c3ccc(Cl)cc3)nc2c1 | – | Activity (Mus musculus [12]): 85% |
| CC(C)c1ccc2oc(-c3ccc(N)cc3O)nc2c1 | 1 µM | – |
| CC(C)NC(=O)c1ccc2oc(-c3ccc(Cl)cc3)nc2c1 | > 30 µM | – |
| CCS(=O)(=O)c1ccc2oc(-c3ccc4sccc4c3)nc2c1 | – | Activity (Mus musculus [2]): 86%; half-life [8]: 59 min |
| Nc1ccc(-c2nc3cc(N)ccc3o2)c(O)c1 | 3.5 µM | – |
| CC(C)C(=S)Nc1ccc2oc(-c3ccc(Cl)cc3)nc2c1 | > 30 µM | – |
| CC(C)C(=O)Nc1ccc2oc(-c3cc(Cl)ccc3Cl)nc2c1 | > 30 µM | – |
| CC(C)C(=O)Nc1ccc2oc(-c3ccc(C(F)(F)F)cc3)nc2c1 | – | Activity (Mus musculus [2]): 22% |
| CC(C)C(=O)Nc1ccc2oc(-c3ccccc3)nc2c1 | 0.8 µM | – |
| O=C(Nc1ccc2oc(-c3ccc(Cl)cc3)nc2c1)c1ccccc1 | > 30 µM | – |

| SMILES | EC50 (Mus musculus [1]) | other results |
| --- | --- | --- |
| CCS(=O)(=O)c1ccc2oc(-c3ccc(Oc4ccccc4)cc3)nc2c1 | > 30 µM | – |
| CCS(=O)(=O)c1ccc2oc(-c3ccc4c(c3)CCC4)nc2c1 | 2.3 µM | half-life [8]: 20 min |
| CCN(CC)c1ccc(-c2nc3cc(NC(=O)C(C)C)ccc3o2)cc1 | – | Activity (Mus musculus [2]): 12% |
| CC(C)C(=O)Nc1ccc2oc(-c3cccc(Cl)c3Cl)nc2c1 | 10 µM | – |
| CCS(=O)(=O)c1ccc2oc(-c3ccccc3Cl)nc2c1 | – | Activity (Mus musculus [10]): 62% |
| CCS(=O)(=O)c1ccc2oc(-c3ccc4ccccc4n3)nc2c1 | – | Activity (Mus musculus [12]): 59% |
| CCS(=O)(=O)c1ccc2oc(-c3ccc4ncccc4c3)nc2c1 | 1.9 µM | – |
| CCCC(=O)Nc1ccc2oc(-c3ccc(Cl)cc3)nc2c1 | 3.5 µM | – |
| CC(C)S(=O)(=O)Nc1ccc2oc(-c3ccc(Cl)cc3)nc2c1 | > 30 µM | – |
| Nc1ccc2oc(-c3ccc(Cl)c(Cl)c3)nc2c1 | – | Activity (Mus musculus [12]): 107% |
| CCS(=O)(=O)c1ccc2oc(-c3cccc(Cl)c3)nc2c1 | > 30 µM | – |
| CC(C)C(=O)Nc1ccc2sc(-c3ccc(Cl)cc3)nc2c1 | 1.2 µM | – |
| CC(C)C(=O)Nc1ccc2nc(-c3cccc(Cl)c3Cl)oc2c1 | > 30 µM | – |
| CCS(=O)(=O)c1ccc2oc(/C=C/c3ccccc3)nc2c1 | – | Activity (Mus musculus [2]): 53% |
| CCS(=O)(=O)c1ccc2oc(-c3cccc(Cl)c3Cl)nc2c1 | – | Activity (Mus musculus [2]): 40% |
| CCCC(=O)Nc1ccc2oc(-c3ccccc3)nc2c1 | 3 µM | – |
| CCS(=O)(=O)c1ccc2oc(-c3cccc(Cl)c3F)nc2c1 | > 10 µM | – |
| O=C(CCc1ccccc1)Nc1ccc2oc(-c3ccc(Cl)cc3)nc2c1 | > 30 µM | – |
| COc1ccc(-c2nc3cc(NC(=O)C(C)C)ccc3o2)cc1 | – | Activity (Mus musculus [2]): 132% |
| CC(C)C(=O)Nc1ccc2oc(-c3ccc(Cl)cc3)cc2c1 | > 30 µM | – |
| CC(C)C(=O)Nc1ccc2oc(-c3cccc(Cl)c3)nc2c1 | 4.5 µM | – |
| CCCc1nc2cc(S(=O)(=O)CC)ccc2o1 | – | Activity (Mus musculus [2]): 14% |
| CS(=O)(=O)c1ccc2oc(-c3ccc4ccccc4c3)nc2c1 | – | half-life [3]: 33.4 min; Activity (Mus musculus [12]): 95% |
| CCS(=O)(=O)c1ccc2oc(-c3ccccc3)nc2c1 | – | Activity (Mus musculus [2]): 69%; solubility kinetic [9]: 100 µM (≈ 28.7 µg/mL) |
| O=C(Nc1ccc2oc(-c3ccccc3)nc2c1)c1ccccc1 | > 30 µM | – |
